Laboratory results: ChEMBL document CHEMBL1240415, “Design, synthesis and antimicrobial activities of some new quinoline derivatives carrying 1,2,3-triazole moiety” (2010)
Values after ≈ are worked out from the molar mass of the structure shown.

Experiments:
Assay type in all cases: functional
Staphylococcus aureus = experiment: Antibacterial activity against Staphylococcus aureus ATTC 25923 after 3 to 4 days by serial plate dilution method; conditions: for MIC: Staphylococcus aureus, ATTC 25923
Method in brief: (§1)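 Serial dilutions in Mueller-Hinton broth in tubes, pH adjusted to 5.0 with phosphate buffer. Inoculated with a standardized bacterial suspension and incubated 16–18 h at 37 °C. MIC is the lowest concentration with no visible growth, tested over 6.25–100 µg/mL. Zones come from an agar well diffusion assay: compounds in DMSO are added to wells in seeded agar, DMSO control, triplicate plates, 37 °C for 3–4 days, inhibition zone diameter in mm.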

Escherichia coli = experiment: Antibacterial activity against Escherichia coli ATTC 25922 after 3 to 4 days by serial plate dilution method; conditions: for MIC: Escherichia coli, ATTC 25922; method in brief: as §1
Pseudomonas aeruginosa = experiment: Antibacterial activity against Pseudomonas aeruginosa ATCC 27853 after 3 to 4 days by serial plate dilution method; conditions: for MIC: Pseudomonas aeruginosa, ATCC 27853; method in brief: as §1
Klebsiella pneumoniae = experiment: Antibacterial activity against recultured Klebsiella pneumoniae after 3 to 4 days by serial plate dilution method; conditions: for MIC: Klebsiella pneumoniae; method in brief: as §1
Streptococcus pyogenes = experiment: Antibacterial activity against Streptococcus pyogenes after 3 to 4 days by serial plate dilution method; conditions: for MIC: Streptococcus pyogenes; method in brief: as §1
Aspergillus flavus = experiment: Antifungal activity against Aspergillus flavus NCIM 524 after 3 to 4 days by serial plate dilution method; conditions: for MIC: Aspergillus flavus, NCIM 524
Method in brief: (§2)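 Sabouraud agar made from peptone, glucose and agar in water, pH 5.7. Fungal spores suspended in normal saline and used to lawn the plates, which were dried 1 h at 37 °C. Wells punched and compounds added in DMSO, with a DMSO solvent control. Triplicate plates held at 37 °C for 3–4 days. Read-out is inhibition zone diameter.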

Aspergillus fumigatus = experiment: Antifungal activity against Aspergillus fumigatus NCIM 902 after 3 to 4 days by serial plate dilution method; conditions: for MIC: Aspergillus fumigatus, NCIM 902; method in brief: as §2
Talaromyces marneffei = experiment: Antifungal activity against recultured Penicillium marneffei after 3 to 4 days by serial plate dilution method; conditions: for MIC: Talaromyces marneffei; method in brief: as §2
[1] = tested on: Trichophyton mentagrophytes; experiment: Antifungal activity against recultured Trichophyton mentagrophytes after 3 to 4 days by serial plate dilution method; conditions: for MIC: Trichophyton mentagrophytes; method in brief: as §2
Candida albicans = experiment: Antifungal activity against Candida albicans after 3 to 4 days by serial plate dilution method; conditions: for MIC: Candida albicans; method in brief: as §2

| MIC (Staphylococcus aureus) [µg/mL] | MIC (Escherichia coli) [µg/mL] | MIC (Pseudomonas aeruginosa) [µg/mL] | MIC (Klebsiella pneumoniae) [µg/mL] | MIC (Streptococcus pyogenes) [µg/mL] | MIC (Aspergillus flavus) [µg/mL] | MIC (Aspergillus fumigatus) [µg/mL] | MIC (Talaromyces marneffei) [µg/mL] | MIC [1] [µg/mL] | MIC (Candida albicans) [µg/mL] | Compound | diameter of the inhibition zone (DIZ) (Staphylococcus aureus) [mm] | diameter of the inhibition zone (DIZ) (Escherichia coli) [mm] | diameter of the inhibition zone (DIZ) (Pseudomonas aeruginosa) [mm] | diameter of the inhibition zone (DIZ) (Klebsiella pneumoniae) [mm] | diameter of the inhibition zone (DIZ) (Streptococcus pyogenes) [mm] | diameter of the inhibition zone (DIZ) (Aspergillus flavus) [mm] | diameter of the inhibition zone (DIZ) (Aspergillus fumigatus) [mm] | diameter of the inhibition zone (DIZ) (Talaromyces marneffei) [mm] | diameter of the inhibition zone (DIZ) [1] [mm] | diameter of the inhibition zone (DIZ) (Candida albicans) [mm] |
| --- | --- | --- | --- | --- | --- | --- | --- | --- | --- | --- | --- | --- | --- | --- | --- | --- | --- | --- | --- | --- |
| 6.25 (≈ 16.4 µM) | 6.25 (≈ 16.4 µM) | 6.25 (≈ 16.4 µM) | 6.25 (≈ 16.4 µM) | 6.25 (≈ 16.4 µM) | 6.25 (≈ 16.4 µM) | 6.25 (≈ 16.4 µM) | 6.25 (≈ 16.4 µM) | 6.25 (≈ 16.4 µM) | 6.25 (≈ 16.4 µM) | COc1ccc2nc(C)cc(-n3cc(CN4CCN(C(C)=O)CC4)nn3)c2c1 | 20 | 18 | 14 | 12 | 16 | 14 | 16 | 16 | 14 | 10 |
| 12.5 (≈ 38.4 µM) | 6.25 (≈ 19.2 µM) | 12.5 (≈ 38.4 µM) | 12.5 (≈ 38.4 µM) | 12.5 (≈ 38.4 µM) | 12.5 (≈ 38.4 µM) | 25 (≈ 76.8 µM) | 12.5 (≈ 38.4 µM) | 25 (≈ 76.8 µM) | 12.5 (≈ 38.4 µM) | CCC(C)NCc1cn(-c2cc(C)nc3ccc(OC)cc23)nn1 (stereo not given) | 10 | 14 | 10 | 11 | 12 | 11 | <10 | 10 | <10 | 11 |
| 6.25 (≈ 19.2 µM) | 6.25 (≈ 19.2 µM) | 6.25 (≈ 19.2 µM) | 6.25 (≈ 19.2 µM) | 6.25 (≈ 19.2 µM) | 12.5 (≈ 38.4 µM) | 12.5 (≈ 38.4 µM) | 25 (≈ 76.8 µM) | 12.5 (≈ 38.4 µM) | 12.5 (≈ 38.4 µM) | CCN(CC)Cc1cn(-c2cc(C)nc3ccc(OC)cc23)nn1 | 12 | 14 | 12 | 12 | 14 | 11 | 10 | <10 | 10 | 11 |
| 50 (≈ 148 µM) | 12.5 (≈ 37 µM) | 50 (≈ 148 µM) | 50 (≈ 148 µM) | 12.5 (≈ 37 µM) | 12.5 (≈ 37 µM) | 12.5 (≈ 37 µM) | 12.5 (≈ 37 µM) | 12.5 (≈ 37 µM) | 12.5 (≈ 37 µM) | COc1ccc2nc(C)cc(-n3cc(CN4CCCCC4)nn3)c2c1 | <10 | 10 | <10 | <10 | 10 | 10 | 10 | 12 | 10 | 10 |

Further lines, the compound ahead of its results:

| Compound | MIC (Staphylococcus aureus) [µg/mL] | MIC (Escherichia coli) [µg/mL] | MIC (Pseudomonas aeruginosa) [µg/mL] | MIC (Klebsiella pneumoniae) [µg/mL] | MIC (Streptococcus pyogenes) [µg/mL] | MIC (Aspergillus flavus) [µg/mL] | MIC (Aspergillus fumigatus) [µg/mL] | MIC (Talaromyces marneffei) [µg/mL] | MIC [1] [µg/mL] | MIC (Candida albicans) [µg/mL] | diameter of the inhibition zone (DIZ) (Staphylococcus aureus) [mm] | diameter of the inhibition zone (DIZ) (Escherichia coli) [mm] | diameter of the inhibition zone (DIZ) (Pseudomonas aeruginosa) [mm] | diameter of the inhibition zone (DIZ) (Klebsiella pneumoniae) [mm] | diameter of the inhibition zone (DIZ) (Streptococcus pyogenes) [mm] | diameter of the inhibition zone (DIZ) (Aspergillus flavus) [mm] | diameter of the inhibition zone (DIZ) (Aspergillus fumigatus) [mm] | diameter of the inhibition zone (DIZ) (Talaromyces marneffei) [mm] | diameter of the inhibition zone (DIZ) [1] [mm] | diameter of the inhibition zone (DIZ) (Candida albicans) [mm] |
| --- | --- | --- | --- | --- | --- | --- | --- | --- | --- | --- | --- | --- | --- | --- | --- | --- | --- | --- | --- | --- |
| COc1ccc(N2CCN(Cc3cn(-c4cc(C)nc5ccc(OC)cc45)nn3)CC2)c(C)c1 | 12.5 (≈ 27.3 µM) | 12.5 (≈ 27.3 µM) | 12.5 (≈ 27.3 µM) | 6.25 (≈ 13.6 µM) | 6.25 (≈ 13.6 µM) | 6.25 (≈ 13.6 µM) | 6.25 (≈ 13.6 µM) | 6.25 (≈ 13.6 µM) | 6.25 (≈ 13.6 µM) | 6.25 (≈ 13.6 µM) | 14 | 14 | 10 | 16 | 16 | 14 | 16 | 14 | 14 | 10 |
| COc1ccc2nc(C)cc(-n3cc(CNC4CCCC4)nn3)c2c1 | 6.25 (≈ 18.5 µM) | 6.25 (≈ 18.5 µM) | 6.25 (≈ 18.5 µM) | 6.25 (≈ 18.5 µM) | 6.25 (≈ 18.5 µM) | 6.25 (≈ 18.5 µM) | 6.25 (≈ 18.5 µM) | 6.25 (≈ 18.5 µM) | 6.25 (≈ 18.5 µM) | 6.25 (≈ 18.5 µM) | 12 | 12 | 12 | 14 | 12 | 10 | 14 | 10 | 10 | 10 |
| COc1ccc2nc(C)cc(-n3cc(CN(C)CCN(C)C)nn3)c2c1 | 6.25 (≈ 17.6 µM) | 6.25 (≈ 17.6 µM) | 6.25 (≈ 17.6 µM) | 6.25 (≈ 17.6 µM) | 6.25 (≈ 17.6 µM) | 6.25 (≈ 17.6 µM) | 6.25 (≈ 17.6 µM) | 6.25 (≈ 17.6 µM) | 6.25 (≈ 17.6 µM) | 6.25 (≈ 17.6 µM) | 14 | 14 | 14 | 14 | 16 | 16 | 14 | 16 | 14 | 12 |
| COc1ccc2nc(C)cc(-n3cc(CNC4CCCCC4)nn3)c2c1 | 25 (≈ 71.1 µM) | 12.5 (≈ 35.6 µM) | 12.5 (≈ 35.6 µM) | 12.5 (≈ 35.6 µM) | 12.5 (≈ 35.6 µM) | 12.5 (≈ 35.6 µM) | 25 (≈ 71.1 µM) | 12.5 (≈ 35.6 µM) | 25 (≈ 71.1 µM) | 12.5 (≈ 35.6 µM) | <10 | 10 | 11 | 10 | 12 | 12 | <10 | 10 | <10 | 11 |
| COc1ccc2nc(C)cc(-n3cc(CN4CCN(C5CCCCC5)CC4)nn3)c2c1 | 12.5 (≈ 29.7 µM) | 12.5 (≈ 29.7 µM) | 12.5 (≈ 29.7 µM) | 12.5 (≈ 29.7 µM) | 12.5 (≈ 29.7 µM) | 50 (≈ 119 µM) | 50 (≈ 119 µM) | 50 (≈ 119 µM) | 50 (≈ 119 µM) | 50 (≈ 119 µM) | 10 | 10 | 10 | 10 | 10 | <10 | <10 | <10 | <10 | <10 |
| COc1ccc2nc(C)cc(-n3cc(CN4CCN(c5ccccc5)CC4)nn3)c2c1 | 6.25 (≈ 15.1 µM) | 12.5 (≈ 30.2 µM) | 12.5 (≈ 30.2 µM) | 12.5 (≈ 30.2 µM) | 12.5 (≈ 30.2 µM) | 6.25 (≈ 15.1 µM) | 6.25 (≈ 15.1 µM) | 6.25 (≈ 15.1 µM) | 6.25 (≈ 15.1 µM) | 6.25 (≈ 15.1 µM) | 10 | 12 | 12 | 12 | 10 | 14 | 16 | 16 | 16 | 12 |
| CCN1CCN(Cc2cn(-c3cc(C)nc4ccc(OC)cc34)nn2)CC1 | 6.25 (≈ 17.1 µM) | 6.25 (≈ 17.1 µM) | 6.25 (≈ 17.1 µM) | 6.25 (≈ 17.1 µM) | 6.25 (≈ 17.1 µM) | 6.25 (≈ 17.1 µM) | 6.25 (≈ 17.1 µM) | 6.25 (≈ 17.1 µM) | 6.25 (≈ 17.1 µM) | 6.25 (≈ 17.1 µM) | 18 | 18 | 12 | 16 | 12 | 16 | 14 | 18 | 12 | 12 |
| COc1ccc2nc(C)cc(-n3cc(CN4CCOCC4)nn3)c2c1 | 6.25 (≈ 18.4 µM) | 6.25 (≈ 18.4 µM) | 6.25 (≈ 18.4 µM) | 6.25 (≈ 18.4 µM) | 6.25 (≈ 18.4 µM) | 6.25 (≈ 18.4 µM) | 6.25 (≈ 18.4 µM) | 6.25 (≈ 18.4 µM) | 6.25 (≈ 18.4 µM) | 6.25 (≈ 18.4 µM) | 16 | 16 | 14 | 14 | 16 | 16 | 18 | 12 | 12 | 14 |
